Reference: ChEMBL document CHEMBL4376874, “Discovery of Potent and Selective Epidermal Growth Factor Receptor (EGFR) Bifunctional Small-Molecule Degraders” (J Med Chem, 2020)
Activity calls are given as the source filed them. The calls are words filed in the database; no cut-off is given here.

What was measured:
NCI-H3255 [1] = test: Antiproliferative activity against human H3255 cells measured after 3 days by CCK8 assay; type: functional, cell-based
Procedure, shortened: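 H3255 cells seeded 4000/well the night before, then exposed to serial dilutions for 3 days. Growth read by Cell Counting Kit-8; three independent experiments. IC50 from nonlinear regression (log inhibitor vs response, variable slope).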

[2] = biological target: Epidermal growth factor receptor (Homo sapiens, UniProt P00533, L858R); design: species or system Hofmanni bacterium
[3] = tested on: Epidermal growth factor receptor (Homo sapiens), P00533 [L858R]; test: Induction of EGFR L858R degradation in human H3255 cells up to 100 nM treated 8 hrs post serum starvation measured after 16 hrs by Western blot analysis; type: cell-based
[4] = tested on: Epidermal growth factor receptor (Homo sapiens), P00533 [UNDEFINED MUTATION]; test: Induction of EGFR exon 19 deletion mutant degradation in human HCC827 cells up to 100 nM treated 8 hrs post serum starvation measured after 16 hrs by Western blot analysis; type: cell-based
[5] = biological target: T1, Epidermal growth factor receptor (Homo sapiens, UniProt P00533); test: Binding affinity to human wild-type partial length EGFR (R669 to V1011 residues) expressed in bacterial expression system by kinomescan assay
[6] = tested on: Epidermal growth factor receptor (Homo sapiens), P00533 [UNDEFINED MUTATION]; test: Induction of EGFR exon 19 deletion mutant degradation in human HCC827 cells assessed as reduction in AKT phosphorylation up to 100 nM treated 8 hrs post serum starvation measured after 16 hrs by Western blot analysis; type: cell-based
[7] = tested on: Epidermal growth factor receptor (Homo sapiens), P00533 [L858R]; test: Induction of EGFR L858R degradation in human H3255 cells assessed as reduction in ATK phosphorylation up to 100 nM treated 8 hrs post serum starvation measured after 16 hrs by Western blot analysis; type: cell-based
[8] = tested on: Epidermal growth factor receptor (Homo sapiens), P00533 [L858R]; test: Induction of EGFR L858R degradation in human H3255 cells assessed as reduction in EGFR autophosphorylation up to 100 nM treated 8 hrs post serum starvation measured after 16 hrs by Western blot analysis; type: cell-based
[9] = tested on: Epidermal growth factor receptor (Homo sapiens), P00533 [UNDEFINED MUTATION]; test: Induction of EGFR exon 19 deletion mutant degradation in human HCC827 cells assessed as reduction in EGFR autophosphorylation up to 100 nM treated 8 hrs post serum starvation measured after 16 hrs by Western blot analysis; type: cell-based
[10] = tested on: Protein cereblon/Epidermal growth factor receptor (Homo sapiens), P00533+Q96SW2 [UNDEFINED MUTATION]; test: Protac activity at CRBN/EGFR exon 19 deletion mutant in human HCC827 cells assessed as induction of EGFR degradation at up to 1 uM treated 8 hrs post serum starvation measured after 16 hrs by Western blot analysis; type: cell-based
[11] = tested on: von Hippel-Lindau disease tumor suppressor/Epidermal growth factor receptor (Homo sapiens), P00533+P40337 [UNDEFINED MUTATION]; test: Protac activity at VHL/EGFR exon 19 deletion mutant in human HCC827 cells assessed as induction of EGFR degradation at up to 1 uM treated 8 hrs post serum starvation measured after 16 hrs by Western blot analysis; type: cell-based
Procedure, shortened: (§1)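 Cultured to 80% confluence in RPMI/1640 with 20% FBS at 37 °C and 5% CO2, then switched to serum-free medium for 8 h. Degraders were added over a concentration range up to 10 μM for 16 h, with gefitinib at 1 μM as reference. Lysates in Laemmli buffer were immunoblotted for EGFR, p-EGFR and p-AKT. DC50 came from band quantification by nonlinear regression (variable slope).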

NCI-H3255 [12] = test: Effect on AKT level in human H3255 cells up to 10 uM treated 8 hrs post serum starvation measured after 16 hrs by Western blot analysis; type: ADME, cell-based; settings: nci-h3255, 16 h
HCC827 [13] = test: Up regulation of DAD1 expression in human HCC827 cells at 100 nM measured after 16 hrs by LC-MS analysis; type: functional, cell-based
Procedure, shortened: (§2)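 HCC-827 cells serum-starved 8 h, then treated at 100 nM for 16 h. Collected for label-free quantitative LC–MS proteomics; LFQ intensity compared between treated and control groups; three independent experiments.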

HCC827 [14] = test: Up regulation of HMGCS1 expression in human HCC827 cells at 100 nM measured after 16 hrs by LC-MS analysis; type: functional, cell-based; procedure, shortened: as §2
[15] = biological target: von Hippel-Lindau disease tumor suppressor/Epidermal growth factor receptor (Homo sapiens, UniProt P00533+P40337); test: Protac activity at VHL/EGFR exon 19 deletion mutant in human HCC827 cells assessed as induction of EGFR degradation treated 8 hrs post serum starvation measured after 16 hrs by Western blot analysis
HCC827 [16] = test: Down regulation of TXNIP expression in human HCC827 cells at 100 nM measured after 16 hrs by LC-MS analysis; type: functional, cell-based; procedure, shortened: as §2
HCC827 [17] = test: Down regulation of NGDN expression in human HCC827 cells at 100 nM measured after 16 hrs by LC-MS analysis; type: functional, cell-based; procedure, shortened: as §2
[18] = biological target: T1, Epidermal growth factor receptor; test: Induction of wild-type EGFR degradation in human OVCAR8 cells at up to 10 uM treated 8 hrs post serum starvation measured after 16 hrs by Western blot analysis; type: cell-based
HCC827 [19] = test: Up regulation of BIN1 expression in human HCC827 cells at 100 nM measured after 16 hrs by LC-MS analysis; type: functional, cell-based; procedure, shortened: as §2
HCC827 [20] = test: Up regulation of RRM2 expression in human HCC827 cells at 100 nM measured after 16 hrs by LC-MS analysis; type: functional, cell-based; procedure, shortened: as §2
[21] = biological target: von Hippel-Lindau disease tumor suppressor/Epidermal growth factor receptor (Homo sapiens, UniProt P00533+P40337, L858R)
[22] = Cmax in Swiss albino mouse at 50 mg/kg, ip measured after 24 hrs; type: ADME, organism-based; design: dose 50 mg/kg, route intraperitoneal; settings: in vivo
HCC827 [23] = test: Up regulation of SEC61G expression in human HCC827 cells at 100 nM measured after 16 hrs by LC-MS analysis; type: functional, cell-based; procedure, shortened: as §2
[24] = biological target: T1, Epidermal growth factor receptor; test: Induction of wild-type EGFR degradation in human H1299 cells at up to 10 uM treated 8 hrs post serum starvation measured after 16 hrs by Western blot analysis; type: cell-based
HCC827 [25] = test: Effect on AKT level in human HCC827 cells up to 10 uM treated 8 hrs post serum starvation measured after 16 hrs by Western blot analysis; type: ADME, cell-based; settings: hcc827, 16 h
[26] = Cmax in Swiss albino mouse at 50 mg/kg, ip measured after 8 hrs; type: ADME, organism-based; design: dose 50 mg/kg, route intraperitoneal; settings: in vivo
[27] = Toxicity in Swiss albino mouse assessed as clinical changes at 50 mg/kg, ip; type: organism-based; settings: in vivo
[28] = tested on: von Hippel-Lindau disease tumor suppressor/Epidermal growth factor receptor (Homo sapiens), P00533+P40337 [UNDEFINED MUTATION]; test: Protac activity at VHL/EGFR exon 19 deletion mutant in human HCC827 cells assessed as induction of EGFR degradation at 1 to 10 uM treated 8 hrs post serum starvation measured after 16 hrs by Western blot analysis; type: cell-based; procedure, shortened: as §1
[29] = tested on: von Hippel-Lindau disease tumor suppressor/Epidermal growth factor receptor (Homo sapiens), P00533+P40337 [UNDEFINED MUTATION]; test: Protac activity at VHL/EGFR exon 19 deletion mutant in human HCC827 cells assessed as reduction in AKT phosphorylation up to 10 uM treated 8 hrs post serum starvation measured after 16 hrs by Western blot analysis; type: cell-based
[30] = tested on: von Hippel-Lindau disease tumor suppressor/Epidermal growth factor receptor (Homo sapiens), P00533+P40337 [L858R]; test: Protac activity at VHL/EGFR L858R mutant in human H3255 cells assessed as induction of EGFR degradation at 1 to 10 uM treated 8 hrs post serum starvation measured after 16 hrs by Western blot analysis; type: cell-based; procedure, shortened: as §1
[31] = tested on: von Hippel-Lindau disease tumor suppressor/Epidermal growth factor receptor (Homo sapiens), P00533+P40337 [L858R]; test: Protac activity at VHL/EGFR L858R mutant in human H3255 cells assessed as reduction in EGFR autophosphorylation up to 10 uM treated 8 hrs post serum starvation measured after 16 hrs by Western blot analysis; type: cell-based
[32] = tested on: von Hippel-Lindau disease tumor suppressor/Epidermal growth factor receptor (Homo sapiens), P00533+P40337 [UNDEFINED MUTATION]; test: Protac activity at VHL/EGFR exon 19 deletion mutant in human HCC827 cells assessed as reduction in EGFR autophosphorylation up to 10 uM treated 8 hrs post serum starvation measured after 16 hrs by Western blot analysis; type: cell-based
[33] = tested on: von Hippel-Lindau disease tumor suppressor/Epidermal growth factor receptor (Homo sapiens), P00533+P40337 [L858R]; test: Protac activity at VHL/EGFR L858R mutant in human H3255 cells assessed as induction of EGFR degradation up to 500 nM treated 8 hrs post serum starvation measured after 16 hrs by Western blot analysis; type: cell-based; procedure, shortened: as §1
[34] = tested on: von Hippel-Lindau disease tumor suppressor/Epidermal growth factor receptor (Homo sapiens), P00533+P40337 [L858R]; test: Protac activity at VHL/EGFR L858R mutant in human H3255 cells assessed as reduction in AKT phosphorylation up to 10 uM treated 8 hrs post serum starvation measured after 16 hrs by Western blot analysis; type: cell-based
[35] = tested on: von Hippel-Lindau disease tumor suppressor/Epidermal growth factor receptor (Homo sapiens), P00533+P40337 [UNDEFINED MUTATION]; test: Protac activity at VHL/EGFR exon 19 deletion mutant in human HCC827 cells assessed as induction of EGFR degradation up to 500 nM treated 8 hrs post serum starvation measured after 16 hrs by Western blot analysis; type: cell-based

COc1cc2ncnc(Nc3ccc(F)c(Cl)c3)c2cc1OCCCN1CCOCC1
Activity (NCI-H3255 [1]): Active

COc1cc2ncnc(Nc3ccc(F)c(Cl)c3)c2cc1OCCCN1CCN(CCC(=O)NCCCCCCCCOc2cccc3c2C(=O)N(C2CCC(=O)N(C)C2=O)C3=O)CC1 (configuration not stated)
Kd [2]: 4.3 nM
Activity [3]: inactive
Activity [4]: inactive
Kd [5]: 3 nM
Activity [6]: Active
Activity [7]: Active
Activity [8]: Active
Activity (NCI-H3255 [1]): Active
Activity [9]: Active

COc1cc2ncnc(Nc3ccc(F)c(Cl)c3)c2cc1OCCCN1CCN(CCC(=O)NCCCCCCNc2cccc3c2C(=O)N(C2CCC(=O)NC2=O)C3=O)CC1 (configuration not stated)
Activity [10]: Active

COc1cc2ncnc(Nc3ccc(F)c(Cl)c3)c2cc1OCCCN1CCN(C(=O)CCCCCCCCCC(=O)N[C@H](C(=O)N2C[C@@H](O)C[C@@H]2C(=O)NCc2ccc(-c3scnc3C)cc2)C(C)(C)C)CC1
Kd [2]: 9 nM
Kd [5]: 8.6 nM
Activity (NCI-H3255 [1]): Active

COc1cc2ncnc(Nc3ccc(F)c(Cl)c3)c2cc1OCCCN1CCN(C(=O)CCOCCOCCOCCC(=O)N[C@H](C(=O)N2C[C@H](O)C[C@H]2C(=O)NCc2ccc(-c3scnc3C)cc2)C(C)(C)C)CC1
Activity [11]: inactive

COc1cc2ncnc(Nc3ccc(F)c(Cl)c3)c2cc1OCCCN1CCN(CCC(=O)NCCOCCNc2cccc3c2C(=O)N(C2CCC(=O)NC2=O)C3=O)CC1 (configuration not stated)
Activity [10]: Active

COc1cc2ncnc(Nc3ccc(F)c(Cl)c3)c2cc1OCCCN1CCN(C(=O)CCCCCCCCCC(=O)N[C@H](C(=O)N2C[C@H](O)C[C@H]2C(=O)NCc2ccc(-c3scnc3C)cc2)C(C)(C)C)CC1
Kd [2]: 12 nM
Activity (NCI-H3255 [12]): Non-Toxic
Kd [5]: 11 nM
Activity (HCC827 [13]): Active
Activity (HCC827 [14]): Active
DC50 [15]: 5 nM
Activity (HCC827 [16]): Active
Activity (HCC827 [17]): Active
Activity (NCI-H3255 [1]): Active
Activity [18]: Not Active
Activity (HCC827 [19]): Active
Activity (HCC827 [20]): Active
DC50 [21]: 3.3 nM
Cmax [22]: 1000 nM
Activity (HCC827 [23]): Active
Activity [24]: Not Active
Activity (HCC827 [25]): Non-Toxic
Cmax [26]: 5000 nM
Activity [27]: Non-Toxic

COc1cc2ncnc(Nc3ccc(F)c(Cl)c3)c2cc1OCCCCCOCCOCCC(=O)N[C@H](C(=O)N1C[C@H](O)C[C@H]1C(=O)NCc1ccc(-c2scnc2C)cc1)C(C)(C)C
Activity [28]: inactive
Activity [29]: Active
Activity [30]: inactive
Activity [31]: Active
Activity [32]: Active
Activity [33]: Active
Activity (NCI-H3255 [1]): Active
Activity [34]: Active
Activity [35]: Active

COc1cc2ncnc(Nc3ccc(F)c(Cl)c3)c2cc1OCCCN1CCN(C(=O)CCOCCOCCOCCOCCOCCC(=O)N[C@H](C(=O)N2C[C@H](O)C[C@H]2C(=O)NCc2ccc(-c3scnc3C)cc2)C(C)(C)C)CC1
Activity [11]: inactive

COc1cc2ncnc(Nc3ccc(F)c(Cl)c3)c2cc1OCCCN1CCN(CCC(=O)NCCOCCOCCOCCOCCOCCNc2cccc3c2C(=O)N(C2CCC(=O)NC2=O)C3=O)CC1 (configuration not stated)
Activity [10]: Active

COc1cc2ncnc(Nc3ccc(F)c(Cl)c3)c2cc1OCCCN1CCN(C(=O)CCOCCC(=O)N[C@H](C(=O)N2C[C@H](O)C[C@H]2C(=O)NCc2ccc(-c3scnc3C)cc2)C(C)(C)C)CC1
Activity [11]: inactive
